Test results: ChEMBL document CHEMBL4373727, “Thienopyrimidinone Derivatives That Inhibit Bacterial tRNA (Guanine37-N1)-Methyltransferase (TrmD) by Restructuring the Active Site with a Tyrosine-Flipping Mechanism” (J Med Chem, 2019)
Converted amounts (≈) assume the structure as drawn. The source made the active and inactive calls. Unless noted, no cut-off for these calls is given here.

Columns and labels:
[1] = Selectivity ratio of Kd for full length Staphylococcus aureus tRNA (guanine(37)-N1)-methyltransferase expressed in Escherichia coli BL21 (DE3) to Kd for Pseudomonas aeruginosa tRNA (guanine(37)-N1)-methyltransferase (Leu5 to Asp25 residues) expressed in Escherichia coli BL21 (DE3) Rosetta T1R cells
[2] = target: T1, tRNA (guanine-N(1)-)-methyltransferase (Staphylococcus aureus (strain NCTC 8325 / PS 47)) (UniProt Q2FZ43); experiment: Binding affinity to full length Staphylococcus aureus tRNA (guanine(37)-N1)-methyltransferase expressed in Escherichia coli BL21 (DE3) assessed as thermal stabilization of protein by measuring change in melting temperature at 0.1 mM by SYPRO orange based thermal shift assay
T1 sequence (whole entry): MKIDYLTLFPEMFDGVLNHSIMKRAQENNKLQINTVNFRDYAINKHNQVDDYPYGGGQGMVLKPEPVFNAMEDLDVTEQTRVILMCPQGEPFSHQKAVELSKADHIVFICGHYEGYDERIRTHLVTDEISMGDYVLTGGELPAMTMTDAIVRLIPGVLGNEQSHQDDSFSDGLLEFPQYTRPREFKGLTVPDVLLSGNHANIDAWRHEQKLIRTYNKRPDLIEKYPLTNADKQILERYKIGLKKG

Pseudomonas aeruginosa = experiment: Antibacterial activity against Pseudomonas aeruginosa PA14 incubated for 24 hrs by serial broth microdilution method; type: functional, organism-based
Outline: (§1)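 Log-phase cultures from four colonies grown overnight at 37 °C, inoculated at ~5×10^5 cells/mL in cation-adjusted Mueller–Hinton broth with serially diluted compound. Grown 24 h at 37 °C, then OD600 read. MIC50/MIC90 are the concentrations giving 50%/90% growth inhibition relative to drug-free controls. Two independent experiments in duplicate.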

Salmonella enteritidis [3] = experiment: Antibacterial activity against Salmonella enteritidis ATCC 13076 incubated for 24 hrs by serial broth microdilution method; type: functional; conditions: Salmonella enterica subsp. enterica serovar Enteritidis; outline: as §1
Staphylococcus aureus [4] = experiment: Antibacterial activity against methicillin-resistant Staphylococcus aureus ATCC 43300 incubated for 24 hrs by serial broth microdilution method; type: functional; conditions: ATCC 43300, 24 h
Outline: (§2)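 Growth read by OD600. MRSA in cation-adjusted Mueller–Hinton broth, M. smegmatis in complete 7H9. MIC50 and MIC90 are 50% and 90% growth inhibition versus drug-free controls. Two independent experiments, each in duplicate.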

Enterococcus faecalis [5] = experiment: Antibacterial activity against Enterococcus faecalis ATCC 51299 incubated for 24 hrs by serial broth microdilution method; type: functional, organism-based
Outline: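 Broth microdilution in brain heart infusion broth, ~5×10^5 cells/mL log-phase inoculum, serial compound dilutions, 24 h at 37 °C, OD600 read-out. MIC50/MIC90 are the concentrations giving 50%/90% growth inhibition relative to drug-free controls. Two independent experiments in duplicate.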

[6] = test system: Mycolicibacterium smegmatis; experiment: Antibacterial activity against Mycolicibacterium smegmatis MC2 155 incubated for 24 hrs by serial broth microdilution method; type: functional; conditions: MC2 155, 24 h; outline: as §2
[7] = test system: Mycobacterium tuberculosis; experiment: Antibacterial activity against Mycobacterium tuberculosis ATCC 27294 incubated for 7 days by broth dilution method; type: functional; conditions: ATCC 27294, 168 h
Outline: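 M. tuberculosis ATCC 27294 in complete 7H9 with 0.05% Tween 80, 0.5% glycerol and 10% ADC. Mid-log cells adjusted to OD600 0.1 and added 1:1 to 2-fold serial compound dilutions (highest 100 μM). Incubated 7 d at 37 °C with shaking at 80 rpm, then OD600 read. Isoniazid positive control. MIC50/MIC90 versus drug-free controls. Biological duplicates.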

Acinetobacter baumannii = experiment: Bactericidal activity against Acinetobacter baumannii ATCC 17961 assessed as reduction in CFU at 1 to 4 times MIC90 incubated for 24 hrs; type: functional; conditions: ATCC 17961, 24 h, read-out: MBC99.9
Klebsiella pneumoniae = experiment: Bactericidal activity against Klebsiella pneumoniae ATCC 13883 assessed as reduction in CFU at 1 to 4 times MIC90 incubated for 24 hrs; type: functional, organism-based
Salmonella enteritidis [8] = experiment: Bactericidal activity against Salmonella enteritidis ATCC 13076 assessed as reduction in CFU at 1 to 4 times MIC90 incubated for 24 hrs; type: functional; conditions: Salmonella enterica subsp. enterica serovar Enteritidis
Escherichia coli = experiment: Bactericidal activity against Escherichia coli BW25113 assessed as reduction in CFU at 1 to 4 times MIC90 incubated for 24 hrs; type: functional, organism-based
Staphylococcus aureus [9] = experiment: Bactericidal activity against methicillin-resistant Staphylococcus aureus ATCC 43300 assessed as reduction in CFU at 1 to 4 times MIC90 incubated for 24 hrs; type: functional; conditions: ATCC 43300, 24 h, read-out: MBC99.9
Enterococcus faecalis [10] = experiment: Bactericidal activity against Enterococcus faecalis ATCC 51299 assessed as reduction in CFU at 1 to 4 times MIC90 incubated for 24 hrs; type: functional, organism-based
Streptococcus pneumoniae = experiment: Bactericidal activity against Streptococcus pneumoniae ATCC 49619 assessed as reduction in CFU at 1 to 4 times MIC90 incubated for 24 hrs; type: functional; conditions: ATCC 49619, 24 h, read-out: MBC99.9
[11] = test system: Mycolicibacterium smegmatis; experiment: Bactericidal activity against Mycolicibacterium smegmatis MC2 155 assessed as reduction in CFU at 1 to 4 times MIC90 incubated for 24 hrs; type: functional; conditions: MC2 155, 24 h, read-out: MBC99.9
Erythrocyte = experiment: Hemolytic activity in human RBC at 100 uM measured after 1 hr; type: ADME, cell-based
Outline: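 Fresh human RBCs were PBS-washed and resuspended to OD600 24, then mixed 1:1 by volume with compound serially diluted in PBS. Incubated 1 h at 37 °C without shaking and centrifuged at 1000g for 15 min. Triton X-100 served as positive control. Run in triplicate.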

[12] = target: T2, tRNA (guanine-N(1)-)-methyltransferase (Pseudomonas aeruginosa (strain ATCC 15692 / DSM 22644 / CIP 104116 / JCM14847 / LMG 12228 / 1C / PRS 101 / PAO1)) (UniProt Q9HXQ1); experiment: Inhibition of Pseudomonas aeruginosa tRNA (guanine(37)-N1)-methyltransferase (Leu5 to Asp25 residues) expressed in Escherichia coli BL21 (DE3) Rosetta T1R cells assessed as reduction in S-adenosyl-L-homocysteine production preincubated for 30 mins followed by 1.5 to 15 uM of tRNALeu(CAG) substrate and SAM addition and measured after 60 mins by MTase-Glo assay
T2 sequence (whole entry): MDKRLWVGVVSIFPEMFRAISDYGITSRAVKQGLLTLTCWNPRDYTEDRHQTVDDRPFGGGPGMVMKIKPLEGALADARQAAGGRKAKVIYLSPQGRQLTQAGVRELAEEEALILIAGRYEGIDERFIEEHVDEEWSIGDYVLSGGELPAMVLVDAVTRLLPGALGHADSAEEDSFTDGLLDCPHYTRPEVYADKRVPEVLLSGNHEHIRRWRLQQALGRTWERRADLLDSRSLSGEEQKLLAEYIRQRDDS

## NC1CCN(Cc2ccc(CNC(=O)c3csc4nc[nH]c(=O)c34)cc2)CC1
[1]
  Ratio: 100 to 300
[2]
  ΔTm: 1 to 13 °C

## CCCCCCCCNCc1ccc(CNC(=O)c2csc3nc[nH]c(=O)c23)cc1
Pseudomonas aeruginosa
  MIC50: inactive
  MIC90: inactive
Salmonella enteritidis [3]
  MIC50: inactive
  MIC90: inactive
Staphylococcus aureus [4]
  MIC50: 31 µM (≈ 13.2 µg/mL)
  MIC90: 36 µM (≈ 15.4 µg/mL)
Enterococcus faecalis [5]
  MIC50: inactive
  MIC90: inactive
[6]
  MIC50: 58 µM (≈ 24.7 µg/mL)
[7]
  MIC50: 78 µM (≈ 33.3 µg/mL)
  MIC90: > 100 µM
Acinetobacter baumannii
  MBC: > 100 µM
Klebsiella pneumoniae
  MBC99.9: inactive
Salmonella enteritidis [8]
  MBC99.9: inactive
Escherichia coli
  MBC99.9: inactive
Staphylococcus aureus [9]
  MBC: 54 µM (≈ 23 µg/mL)
Enterococcus faecalis [10]
  MBC99.9: inactive
Streptococcus pneumoniae
  MBC: > 100 µM
[11]
  MBC: > 100 µM
Erythrocyte
  Activity: Non-Toxic
[12]
  inhibition: Dose-dependent effect
